Measurements from ChEMBL document CHEMBL4130618, “Paralithocins, Antimicrobial Peptides with Unusual Disulfide Connectivity from the Red King Crab, Paralithodes camtschaticus” (2018).
In brackets after ≈: the same amount, converted by molar mass.

Legend:
Type in all cases: functional
Escherichia coli = assay: Antibacterial activity against Escherichia coli ATCC 25922 measured after 24 hrs; conditions: ATCC 25922, 24 h
Outline: (§1)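 Purified native peptide in 2-fold serial dilutions in double-distilled water (1.6–100 μM). 50 μL was mixed with an equal volume of actively growing bacteria (5 × 10^3 cells/well) in Mueller Hinton broth and incubated 24 h at 37 °C. Growth was followed by OD. MIC is the lowest concentration giving OD <50% of the water growth control, read at control OD ≈0.3.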

Pseudomonas aeruginosa = assay: Antibacterial activity against Pseudomonas aeruginosa […] measured after 24 hrs; outline: as §1
Yersinia ruckeri = assay: Antibacterial activity against Yersinia ruckeri CCUG 14190 measured after 72 hrs; conditions: CCUG 14190, 72 h
Outline: (§2)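 Marine strains were grown in Mueller Hinton broth. Peptide in 2-fold dilutions in double-distilled water (1.6–100 μM, up to 200 μM for selected marine strains), 50 μL plus an equal volume of growing bacteria at 5 × 10^3 cells/well, 72 h at 12 °C. OD was monitored. MIC is the lowest concentration giving OD <50% of the water growth control.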

Vibrio anguillarum = assay: Antibacterial activity against Listonella anguillarum AL104 measured after 72 hrs; conditions: AL104, 72 h; outline: as §2
Aeromonas salmonicida = assay: Antibacterial activity against Aeromonas salmonicida AL2020 measured after 72 hrs; conditions: AL2020, 72 h; outline: as §2
[1] = system: Corynebacterium glutamicum; assay: Antibacterial activity against Corynebacterium glutamicum ATCC 13032 measured after 24 hrs; conditions: ATCC 13032, 24 h; outline: as §1
Staphylococcus aureus = assay: Antibacterial activity against Staphylococcus aureus ATCC 9144 measured after 24 hrs; conditions: ATCC 9144, 24 h; outline: as §1
[2] = system: Carnobacterium maltaromaticum; assay: Antibacterial activity against Carnobacterium maltaromaticum CCUG 34645 measured after 72 hrs; conditions: CCUG 34645, 72 h
Outline: (§3)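 Carnobacteria were grown in modified tryptic soy broth with 5% glucose and 2% NaCl. 2-fold peptide dilutions in double-distilled water (1.6–100 μM, up to 200 μM for selected marine strains), 50 μL mixed 1:1 with growing cells (5 × 10^3/well), incubated 72 h at 12 °C. MIC is the lowest concentration with OD below 50% of the water growth control.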

Carnobacterium mobile = assay: Antibacterial activity against Carnobacterium mobile measured after 72 hrs; outline: as §3
Carnobacterium divergens = assay: Antibacterial activity against Carnobacterium divergens measured after 72 hrs; outline: as §3
Carnobacterium funditum = assay: Antibacterial activity against Carnobacterium funditum CCUG 34644 measured after 72 hrs; conditions: CCUG 34644, 72 h; outline: as §3

MIC (Escherichia coli) [µM]	MIC (Pseudomonas aeruginosa) [µM]	MIC (Yersinia ruckeri) [µM]	MIC (Vibrio anguillarum) [µM]	MIC (Aeromonas salmonicida) [µM]	MIC [1] [µM]	MIC (Staphylococcus aureus) [µM]	MIC [2] [µM]	MIC (Carnobacterium mobile) [µM]	MIC (Carnobacterium divergens) [µM]	MIC (Carnobacterium funditum) [µM]	Compound
> 100	> 100	> 100	> 100	200 (≈ 816 µg/mL)	50 (≈ 204 µg/mL)	> 100	200 (≈ 816 µg/mL)	100 (≈ 408 µg/mL)	200 (≈ 816 µg/mL)	200 (≈ 816 µg/mL)	CC[C@H](C)[C@@H]1NC(=O)[C@H](CO)NC(=O)[C@H](CO)NC(=O)[C@@H](NC(=O)[C@H](CO)NC(=O)[C@@H]2CCCN2C(=O)[C@H](CCC(N)=O)NC(=O)[C@H](CCC(N)=O)NC(=O)[C@@H](N)Cc2c[nH]c3ccccc23)CSSC[C@@H](C(=O)N[C@@H](CCCNC(=N)N)C(=O)N[C@@H](CCCNC(=N)N)C(=O)NCC(=O)N2CCC[C@H]2C(=O)N[C@H](C(=O)N[C@@H](Cc2ccc(O)cc2)C(=O)O)[C@@H](C)CC)NC(=O)[C@H](CO)NC(=O)[C@H](C)NC(=O)[C@@H]2CSSC[C@H]3NC(=O)[C@H](C)NC(=O)[C@H](CO)NC(=O)[C@H](CCCCN)NC(=O)CNC(=O)[C@@H]4CSSC[C@H](NC(=O)[C@H](CCCNC(=N)N)NC(=O)CNC(=O)[C@H](CO)NC(=O)[C@H](Cc5ccc(O)cc5)NC(=O)[C@H](CO)NC(=O)[C@H]([C@@H](C)CC)NC3=O)C(=O)NCC(=O)N[C@@H](CSSC[C@H](NC1=O)C(=O)N[C@@H](CC(=O)O)C(=O)N[C@@H](Cc1ccc(O)cc1)C(=O)N[C@@H](CO)C(=O)N4)C(=O)N2
1.6	1.6	0.8	1.6	3.1	1.6	100	50	6.3	25	25	H-SWLSKTAKKLENSAKKRISEGIAIAIQGGPR-OH
